Source: PubChem BioAssay
UBC9 SUMO inh: inhibitors of in vitro SUMOylation cascade, primary screen, biochemical, HTRF, uHTS; SUMO-conjugating enzyme UBC9 (Homo sapiens), P63279; HTRF SUMOylation assay, SAE1/SAE2 + UBC9; inhibition, % at 35 µM; actives 0.36% (n = 290,000); AID 2006, 2009; in the data active = inhibition above about 50%, passing the limit was not always enough
LMPTP block: LMPTP phosphatase inhibitors, primary screen, biochemical, fluorescence intensity, uHTS. recombinant LMPTP-A, OMFP fluorogenic substrate. inhibition, % at 20 µM. actives 0.22% (n = 360,000). AID 651560, 2012;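 active = compounds that cut the enzyme signal by at least half of the control window in the single-dose screen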
Target sequence (P24666 whole entry, looked up): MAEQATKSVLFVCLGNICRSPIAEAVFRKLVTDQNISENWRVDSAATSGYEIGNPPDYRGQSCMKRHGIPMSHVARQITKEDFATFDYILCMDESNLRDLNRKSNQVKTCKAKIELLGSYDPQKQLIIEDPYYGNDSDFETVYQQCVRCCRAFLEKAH
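Material: LMPTP-A; amount: 0.625 nM enzyme; doses: single 20 µM dose; times: reaction 50 min, room temperature, dark; technique: fluorescence intensity of OMFP turnover product; benchmarks: no-enzyme and uninhibited controls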
DNMT1 block: human DNMT1 methyltransferase inhibitors, primary screen, biochemical, molecular beacon, fluorescence, HinP1I cleavage, uHTS; DNA (cytosine-5)-methyltransferase 1 (Homo sapiens), P26358; inhibition (reported as % activation of signal), % at 10 µM; actives 0.83% (n = 360,000); in the data active = inhibition above about 50%
SUMO1-SIM PPI: modulators of SUMO1 protein-protein interactions, primary screen, biochemical, uHTS; inhibition, % at 20 µM; actives 0.33% (n = 360,000); Small ubiquitin-related modifier 1 (Homo sapiens), P63165; SUMO1 binding to a labelled peptide, TR-FRET, 1 h; in the data active = inhibition above about 37%
Target sequence (P63165 whole entry, looked up): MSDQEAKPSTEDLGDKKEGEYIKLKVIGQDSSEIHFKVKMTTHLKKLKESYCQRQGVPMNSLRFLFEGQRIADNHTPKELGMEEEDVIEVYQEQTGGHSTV
Scp-1 inhibitor: Scp-1 phosphatase inhibitors, primary screen, biochemical, colorimetric, uHTS | Carboxy-terminal domain RNA polymerase II polypeptide A small phosphatase 1 (Homo … | Recombinant Scp1, phosphopeptide, malachite green phosphate absorbance | inhibition, % at 20 µM | actives 0.88% (n = 340,000) | AID 493091, 2011;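 active = inhibition above about 50% at 20 µM, limit read from the data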
Target sequence (Q9GZU7 76-261 limits assumed): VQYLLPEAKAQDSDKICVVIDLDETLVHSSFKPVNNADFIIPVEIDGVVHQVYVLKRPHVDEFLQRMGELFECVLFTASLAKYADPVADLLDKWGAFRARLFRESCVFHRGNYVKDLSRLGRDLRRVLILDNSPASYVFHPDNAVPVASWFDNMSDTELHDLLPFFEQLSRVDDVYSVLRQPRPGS
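Test system – truncated SCP-1 phosphatase (76-261aa) · Reagent – Phosphorylated 17-residue peptide substrate · Incubation – 45 min room-temperature reaction, 5 min colour, 30 min stabiliser · Detection – colorimetric phosphate reagent with accelerator and stabiliser, absorbance at 630 nm · Measure – % inhibition at 20 µM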
STEP inh: STEP phosphatase inhibitors, primary screen, biochemical, fluorescence intensity, uHTS; Tyrosine-protein phosphatase non-receptor type 5 (Homo sapiens), P54829; recombinant STEP, OMFP fluorogenic substrate; inhibition, % at 20 µM; actives 0.25% (n = 360,000); AID 588621, 2011;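 active = inhibition at 20 µM, scaled per plate between control wells, above about 37%, limit read from the data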
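Material: STEP (striatal-enriched tyrosine phosphatase) enzyme, cell-free | Medium: 50 mM Bis-Tris pH 6.0 with 2.5 mM DTT and 0.005% Tween 20 | Read-out: Percent inhibition scaled to no-enzyme and uninhibited-enzyme controls, plate-pattern corrected | Signal: Fluorescence read at 480 nm ex / 540 nm em | Times: 20 min reaction, room temperature, in the dark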
A number is an active result; n = inactive; u = inconclusive; x = not tested or not shown. The list is not random: actives were taken first. Their share in the collection is about 1.9%.

SMILES	UBC9 SUMO inh	LMPTP block	DNMT1 block	SUMO1-SIM PPI	Scp-1 inhibitor	STEP inh
O=C(O)CCC(=O)NCCC1=c2ccccc2=N/C1=C\c1c(O)n(Cc2ccc(F)cc2)c(=S)[nH]c1=O	n	n	n	n	92	n
CCOc1cc2c(cc1OCC)-n1cccc1C(c1c(O)cccc1OC)NC2 (stereo not given)	n	n	n	n	n	n
O=c1[nH]c(=O)n(Cc2ccco2)c(O)c1C=NCc1cccs1	n	n	n	n	n	n
COCCNC(=O)c1c(NC(=O)c2ccc(Br)o2)n(Cc2ccccc2)c2nc3ccccc3nc12	99	n	n	n	n	n
CC1Oc2cc3c(-c4c(O)cc(O)c5c(O)c6c(cc45)OC(C)C(C)C6=O)c(O)cc(O)c3c(O)c2C(=O)C1C (stereo not given)	u	n	60	43	n	n
C1CCC2S[C@H]3CCCCC3NC2C1 (stereo not given in full)	n	n	n	n	n	n
O=C1NC(=O)C(=Cc2ccco2)C(=O)N1	x	n	82	n	n	50
CCCCOc1ccc(C(C)=O)cc1Cc1c(O)[nH]c(=S)[nH]c1=O	n	n	n	n	n	n
O=[N+]([O-])c1ccc(N(CCO)CCO)c2c1no[n+]2[O-]	x	n	n	n	x	n
COc1ccc(CCC(=O)N2CCC3(CC2)OCCO3)cc1	n	n	n	n	n	n
O=C1CC[C@@]2(O)[C@H]3Cc4ccc(O)c5c4[C@@]2(CCN3CC2CC2)[C@H]1O5	n	n	n	n	n	n
Cc1cc(=O)oc2cc(OCC(=O)N3CCC(C(=O)O)(c4ccccc4)CC3)ccc12	n	n	n	n	n	n
O=C1NC(=S)N(c2ccc(Cl)cc2)C(=O)/C1=C/N1CCN(C(=O)c2ccco2)CC1	n	n	n	n	n	n
CC(C)OCCCNC(=O)c1c(N)n(Cc2cccs2)c2nc3ccccc3nc12	n	n	n	n	n	n
CN1CCC(n2nccc2N)CC1	n	n	n	43	n	n
CCCCNC(=O)c1c(N)n(CCCOC)c2nc3ccccc3nc12	99	n	n	n	n	n
C[n+]1c(-c2ccccc2)cc(CCCCc2cc(-c3ccccc3)[n+](C)c(-c3ccccc3)c2)cc1-c1ccccc1	n	50	n	n	n	n
CC12CC(=O)C3C(CCC4CC=CCC43C)C1CCC2=O (stereo not given)	x	n	n	n	n	n
CC1CN1c1cc2c(c3c1ccn3C)C1CCC2C1 (stereo not given)	x	n	n	n	x	n
Cc1ccc(N2C(=O)NC(=O)/C(=C\C=C\c3ccco3)C2=O)cc1C	n	n	66	n	n	n
C[N+]1(C)C2CCC1CC(OC(=O)c1ccco1)C2 (stereo not given)	n	n	n	n	n	n
CCOC(=O)C1CCN(/C=C2/C(=O)NC(=O)N(Cc3ccco3)C2=O)CC1	n	n	n	n	66	n
Cc1ccsc1/C=C1\C(=O)NC(=S)N(C)C1=O	n	n	n	n	n	n
C=C1C(=O)O[C@@H]2C[C@@H](C)[C@@H]3C=CC(=O)[C@@]3(C)[C@@H](OC(=O)CC(=O)O[C@H]3[C@@H]4C(=C)C(=O)O[C@@H]4C[C@@H](C)[C@@H]4C=CC(=O)[C@]43C)[C@H]12	54	n	n	n	n	n
O=C1NC(=O)C(=Cc2ccc(-c3ccc(F)cc3O)o2)C(=O)N1	n	n	n	n	95	n
SMILES	UBC9 SUMO inh	LMPTP block	DNMT1 block	SUMO1-SIM PPI	Scp-1 inhibitor	STEP inh
CCCCCn1c(NC(=O)c2ccco2)c(C(=O)OCC)c2nc3ccccc3nc21	101	n	n	n	n	n
COc1ccc(P2(=O)Nc3ccccc3N2)cc1	n	n	n	n	55	n
O=c1[nH]c(=S)n(Cc2ccco2)c(O)c1C=NCc1cccs1	n	65	n	n	n	n
O=P1(Oc2ccccc2)OCCCS1 (stereo not given)	n	n	n	n	n	n
COc1ccc(-c2cc(-c3ccccc3)[n+](C)c(-c3ccccc3)c2)cc1	n	n	n	n	n	n
C=CCN1C(=O)/C(=C/c2ccc3c(c2)CCCN3CCC)C(=O)NC1=S	n	n	n	n	n	n
O=c1c2ccccc2[se]n1-c1ccccc1	n	n	n	n	101	n
CN1C(=O)/C(=C/C=C/c2ccco2)C(=O)NC1=S	n	n	94	54	98	n
O=C1NC(=O)N(Cc2ccco2)C(=O)/C1=C/C=C/c1ccco1	73	n	97	92	81	40
COc1cccc(-c2sc3ccccc3c2-c2ccc(OCCN3CCOCC3)cc2)c1	x	n	n	n	n	n
CCOC(=O)c1c(NS(=O)(=O)c2ccccc2)n(CCCOC)c2nc3ccccc3nc12	100	n	n	43	n	n
Cc1ccc(N2C(=O)NC(=O)/C(=C\C=C\c3ccco3)C2=O)cc1	n	n	n	n	n	n
O=C1NC(=S)N(c2ccc(F)cc2)C(=O)/C1=C\c1ccoc1	n	n	85	75	74	42
O=C1NC(=S)N(c2ccc(F)cc2)C(=O)/C1=C/c1ccco1	66	x	x	x	x	x
COc1ccc(OC)c(N2C(=O)/C(=C/c3ccco3)C(=O)NC2=S)c1	94	x	x	x	89	x
COc1cc2c(cc1OC)C1[C@H]3C(=CC[C@H]1OC2O)CCN3C (stereo not given in full)	x	n	n	n	n	n
COc1ccc(-c2n(-c3ccccn3)c3ccccc3[n+]2-c2ccccn2)cc1	n	n	n	n	n	n
CCOC(=O)c1c(-n2c(C)cc(/C=C3\C(=O)NC(=O)N(C)C3=O)c2C)sc2c1CCCC2	n	n	n	n	n	n
C[C@]12CC[C@H](N)CC1=CCC1C2CC[C@@]2(C)C1CC[C@@H]2O (stereo not given in full)	x	n	n	n	n	n
Cc1ccc(OCCn2cccc2/C=C2/C(=O)NC(=O)N(Cc3ccco3)C2=O)cc1	n	n	61	n	n	n
CN(C)c1ccc(CCN2CCOCC2)cc1	x	n	n	n	n	n
